Screening results (PubChem BioAssay)
TRPC4 agonist: activators of mouse TRPC4 channel, primary screen, Fluo4 calcium, HEK293 TRPC4beta/mu-opioid cells; B-score at 10 µM; AID 2237, 2010; Fluo4 calcium fluorescence; stronger effect = higher value; 310,000 tested, 0.49% active;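 active = B-score above 5 SD of library B-scores, and initial fluorescence ratio not above library mean plus 5 SD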;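 note: positive B-score marks a calcium rise read as TRPC4 activation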
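System: HEK293 cells stably co-expressing mouse TRPC4beta and mu-opioid receptor; Schedule: Fluo4 dye loading 45 min at room temperature, 110 s recording; Detection: Fluo4 fluorescence, kinetic; Evaluation: B-scored integrated calcium fluorescence ratio; Controls: buffer (low) and maximal DAMGO (high).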
TRPC6 inh: mouse TRPC6 channel inhibitors, primary screen, cell-based, HEK293, membrane potential dye | B-score at 10 µM | ACh-evoked depolarization; stronger effect = lower value | 310,000 tested, 1.1% active | Short transient receptor potential channel 6 (Mus musculus), Q61143;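 active = B-score under library mean minus 3 SD, initial fluorescence not abnormally high, positive integrated signal ratio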;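 note: B-score derived from integrated fluorescence ratio over the kinetic read; more negative B-score means stronger inhibition of depolarization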
Target sequence (Q61143 whole entry, looked up): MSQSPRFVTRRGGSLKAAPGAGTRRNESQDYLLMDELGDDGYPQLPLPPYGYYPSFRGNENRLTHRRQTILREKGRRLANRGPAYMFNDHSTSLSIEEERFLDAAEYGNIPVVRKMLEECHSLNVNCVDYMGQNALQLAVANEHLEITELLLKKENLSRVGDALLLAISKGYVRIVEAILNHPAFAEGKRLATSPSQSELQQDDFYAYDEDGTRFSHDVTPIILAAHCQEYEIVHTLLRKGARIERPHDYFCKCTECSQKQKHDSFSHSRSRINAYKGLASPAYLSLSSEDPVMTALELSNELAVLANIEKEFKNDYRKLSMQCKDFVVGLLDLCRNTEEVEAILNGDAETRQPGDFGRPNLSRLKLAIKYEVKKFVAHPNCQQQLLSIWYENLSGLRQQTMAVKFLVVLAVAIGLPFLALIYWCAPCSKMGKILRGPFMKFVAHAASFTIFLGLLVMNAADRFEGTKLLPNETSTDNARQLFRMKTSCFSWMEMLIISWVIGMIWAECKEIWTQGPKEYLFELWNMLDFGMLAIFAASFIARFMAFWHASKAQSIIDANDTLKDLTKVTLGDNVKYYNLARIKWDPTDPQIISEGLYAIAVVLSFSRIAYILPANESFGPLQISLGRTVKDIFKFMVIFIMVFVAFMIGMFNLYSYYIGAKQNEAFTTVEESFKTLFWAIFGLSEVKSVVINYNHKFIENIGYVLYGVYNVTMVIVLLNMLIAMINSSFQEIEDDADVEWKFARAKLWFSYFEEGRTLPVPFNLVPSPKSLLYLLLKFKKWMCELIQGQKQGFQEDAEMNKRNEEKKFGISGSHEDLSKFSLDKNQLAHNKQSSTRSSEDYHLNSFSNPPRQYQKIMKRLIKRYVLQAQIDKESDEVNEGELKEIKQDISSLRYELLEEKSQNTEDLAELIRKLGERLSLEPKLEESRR
TRPC4 block: inhibitors of mouse TRPC4 channel, primary screen, Fluo4 calcium, HEK293 TRPC4beta/mu-opioid cells | B-score at 10 µM | DAMGO-evoked Fluo4 calcium flux; stronger effect = lower value | 300,000 tested, 0.39% active;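 active = B-score over 3 SD under the library average, no early fluorescence shift, positive overall ratio signal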
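Assay system – HEK293 line stably carrying TRPC4beta and mu-opioid receptor · Doses – single dose · Detection – Fluo4 calcium-dye fluorescence, kinetic read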
TRPC4 PAM: positive allosteric modulators of TRPC4, primary screen, cell-based, mouse TRPC4beta, HEK293 mu-opioid, Fluo-4 calcium. Short transient receptor potential channel 4 (Mus musculus), Q9QUQ5. DAMGO EC20, Fluo-4 Ca2+ flux; stronger effect = higher value. B-score at 10 µM. 310,000 tested, 0.42% active;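 active = B-score of calcium response area above 5 SD of library B-scores, with initial fluorescence ratio within 5 SD of library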;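 note: B-score of integrated fluorescence ratio over time as area under calcium response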
TRPC6 act: mouse TRPC6 channel activators, primary screen, cell-based, HEK293, membrane potential dye; Short transient receptor potential channel 6 (Mus musculus), Q61143; HEK293-TRPC6 membrane potential dye fluorescence; stronger effect = higher value; B-score at 10 µM; 310,000 tested, 0.13% active;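 active = B-score of the integrated fluorescence ratio above library mean plus 3 SD, and starting fluorescence ratio within library mean plus 5 SD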;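 note: higher score means more depolarization so channel activation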
DNA FID counter: compounds displacing fluorescent DNA intercalator, primary screen, artefact control for HCV NS3 helicase inhibitor project, biochemical, FID fluorescence; DNA fluorescent intercalator displacement; inhibition, % at 7.9 µM; 290,000 tested, 0.17% active; in the data active = inhibition above about 37%;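 note: 0% = vehicle and 100% = reference compound; higher means more ethidium bromide displaced from hairpin DNA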
The depositor's hits bear a star; i = inactive; x = not tested or not shown. A selection: hits, their analogues and other compounds. The true share with any hit is near 2.3%.

SMILES	TRPC4 agonist	TRPC6 inh	TRPC4 block	TRPC4 PAM	TRPC6 act	DNA FID counter
Nc1ccc(C(=O)NC23CC4CC(CC(C4)C2)C3)cc1	i	i	i	i	i	-8
COCC(C)NC(C(=O)Nc1ccc(C)c(Cl)c1)c1ccccc1 (configuration not stated)	59*	i	i	i	i	-8
Cc1nnc(NC(=O)c2cc(S(=O)(=O)N3CCCCC3)ccc2Cl)s1	i	i	i	i	i	-27
CCCCN(CC)CCNC(=O)c1cc2c(=O)n(C)c3ccccc3c2n1C	67*	i	i	14*	i	18
COc1ccc(N(C)S(=O)(=O)c2cccc(C(=O)N3CCN(S(=O)(=O)c4ccc(C)cc4)CC3)c2)cc1	i	-8.3*	i	i	12*	-67
CN(CCc1ccccn1)C(=O)CC1C(=O)NCCN1Cc1cccc(F)c1 (configuration not stated)	186*	i	i	i	i	-8
CCN(CCC(=O)Nc1cc(OC)cc(OC)c1)Cc1ccccc1	60*	i	i	i	i	10
CC(C)(C)c1cc(NCCCn2ccnc2)n2ncc(-c3ccc(Cl)cc3)c2n1	i	i	i	i	i	8
COc1ccc(CC(C)N2CCN(Cc3ccccc3)CC2)cc1OC (configuration not stated)	i	i	i	i	i	38*
CCN1CCCC1CNC(=O)c1cc2c(OC)cccc2[nH]1 (configuration not stated)	154*	i	i	i	i	-3
CCOc1ccc(-n2cnnn2)cc1S(=O)(=O)NCc1ccccc1	i	i	-7*	i	i	-3
CCC1CN(C(=O)Nc2ccc(C)cc2)c2cc(C)ccc2O1 (configuration not stated)	i	i	-6*	i	i	-11
CSc1ccc(C(=O)NCC(c2ccco2)N(C)C)cc1[N+](=O)[O-] (configuration not stated)	293*	i	i	i	i	18
CCCC(=O)NCCc1cc2ccc(C)c(C)c2[nH]c1=O	i	i	i	12*	i	1
O=C(CN1C(=O)C2CC=CCC2C1=O)NCC(=O)Nc1ccc(F)c(F)c1 (configuration not stated)	i	i	i	i	i	x
CCCCN(CC)CCCNC(=O)c1cn(CC)c2ccc(S(=O)(=O)N3CCc4ccccc4C3)cc2c1=O	i	i	i	i	i	41*
COc1ccc(CC(=O)NC(c2ccccc2)c2ccc(C)cc2)c(OC)c1 (configuration not stated)	i	i	i	i	i	-34
CN1CCN(c2ccc(NC(=O)c3sc4ccccc4c3Cl)cc2)CC1	i	i	i	i	i	17
COc1ccc(NC(=O)N2CCN(C(=O)c3ccco3)CC2)c(OC)c1	i	i	i	i	i	-6
Cc1ccc(S(=O)(=O)N2CCN3CCCC3C2)cc1 (configuration not stated)	i	i	i	i	i	-9
CCOc1ccccc1N1CCN(C(=O)C2c3ccccc3Oc3ccccc32)CC1	i	i	i	i	i	-26
Cc1ccc(S(=O)(=O)NCc2ccc(C(=O)NCCN(Cc3ccccc3)C(C)C)cc2)cc1	i	i	i	i	i	39*
CN(C)C(CNC(=O)c1ccc2ccccc2n1)c1ccccc1 (configuration not stated)	100*	i	i	i	i	-4
Oc1cccc(Nc2nc(NCC3CCCO3)c3ccccc3n2)c1 (configuration not stated)	i	i	i	i	i	16
CN(CCN1CCOCC1)C(=O)CC1C(=O)NCCN1Cc1ccccc1C(F)(F)F (configuration not stated)	i	i	i	i	i	-17
SMILES	TRPC4 agonist	TRPC6 inh	TRPC4 block	TRPC4 PAM	TRPC6 act	DNA FID counter
OCC1CCN(Cc2cn(Cc3ccccc3)nc2-c2cc3ccccc3o2)CC1	56*	i	i	i	i	19
COc1ccccc1S(=O)(=O)Cc1ccc(C(=O)NCCCN2CCN(c3ccc(F)cc3)CC2)o1	i	i	i	i	i	12
CC(C)(Oc1ccc(Cl)cc1)C(=O)NNC(=O)c1ccc(Br)o1	i	i	i	i	i	-7
O=S(=O)(NCc1cc(-c2ccccc2Cl)no1)c1ccc(Cl)cc1	i	i	i	10*	i	-11
C=CCC1(CC=C)CCCN1C(=O)c1cc(COc2ccc(C)nc2)on1	i	i	i	i	i	-54
Cc1cc(=O)n2c3ccccc3n(CC(O)CN3CCC(C)CC3)c2c1C#N (configuration not stated)	i	i	i	i	i	13
CCCOP(=O)(c1ccc(N(C)C)cc1)C(O)c1ccc(Cl)cc1Cl (configuration not stated)	i	i	i	10*	i	-36
CC(C)c1cc(-c2cc(C(=O)NCc3ccccc3)on2)nc(NCC2CC2)n1	i	i	i	10*	i	x
CC(C)Cn1cnc2c(c(-c3ccccc3)c(-c3ccccc3)n2Cc2ccco2)c1=N	i	-5*	i	i	i	20
Cc1cc(-c2sccc2C)nc(-n2cccc2)n1	i	i	-6*	i	i	-5
O=C(Nc1cnn(C23CC4CC(CC(C4)C2)C3)c1)c1cnn2cccnc12	i	i	i	73*	i	-16
CC(=O)c1cccc(Nc2nc(-c3ccccc3)nc3ccccc23)c1	i	i	i	i	i	-2
O=c1c2ccc(Cl)cc2nc(-c2cccc(C(F)(F)F)c2)n1O	51*	i	i	i	i	-1
